Assay results from ChEMBL document CHEMBL1152671, “Structure-activity relationship studies of manzamine A: amidation of positions 6 and 8 of the beta-carboline moiety” (Bioorg Med Chem, 2009).
Converted amounts (≈) assume the structure as drawn. The source made the active and inactive calls.

Experiments:
[1] = system: Candida albicans; test: Antifungal activity against Candida albicans by modified NCCLS method; assay type: functional, organism-based
[2] = system: Candida albicans; test: Antifungal activity against Candida albicans after 24 hrs by alamar blue assay
[3] = system: Cryptococcus neoformans; test: Antifungal activity against Cryptococcus neoformans by modified NCCLS method; assay type: functional, organism-based
[4] = system: Cryptococcus neoformans; test: Antifungal activity against Cryptococcus neoformans after 24 hrs by alamar blue assay; assay type: functional
[5] = system: Aspergillus fumigatus; test: Antifungal activity against Aspergillus fumigatus by modified NCCLS method; assay type: functional, organism-based
[6] = system: Aspergillus fumigatus; test: Antifungal activity against Aspergillus fumigatus after 24 hrs by alamar blue assay
[7] = system: Plasmodium falciparum; test: Antimalarial activity against chloroquine-sensitive Plasmodium falciparum D6 infected in African green monkey (Cercopithecus aethiops) Vero cells assessed as parasite LDH activity after 72 hrs; assay type: functional, organism-based
[8] = system: Plasmodium falciparum; test: Antimalarial activity against chloroquine-resistant Plasmodium falciparum W2 infected in African green monkey (Cercopithecus aethiops) (Cercopithecus aethiops) Vero cells assessed as parasite LDH activity after 72 hrs; assay type: functional, organism-based
[9] = system: Vero; test: Cytotoxicity against african green monkey Vero cells up to 470 nM by neutral red assay; assay type: cell-based; settings: chlorocebus sabaeus
[10] = system: Mycobacterium intracellulare; test: Antibacterial activity against Mycobacterium intracellular by alamar blue assay; assay type: functional, organism-based
[11] = system: Mycobacterium intracellulare; test: Antibacterial activity against Mycobacterium intracellular after 24 hrs by alamar blue assay; assay type: functional
[12] = system: Escherichia coli; test: Antibacterial activity against Escherichia coli by modified NCCLS method; assay type: functional, organism-based
[13] = system: Pseudomonas aeruginosa; test: Antibacterial activity against Pseudomonas aeruginosa by modified NCCLS method; assay type: functional, organism-based
[14] = system: Candida albicans
[15] = system: Aspergillus fumigatus
[16] = Therapeutic index, ratio of TC50 for african green monkey (Cercopithecus aethiops) Vero cells to IC50 for chloroquine-sensitive Plasmodium falciparum D6 infected in african green monkey (Cercopithecus aethiops) Vero cells; assay type: cell-based; settings: read-out: TI
[17] = Therapeutic index, ratio of TC50 for african green monkey (Cercopithecus aethiops) Vero cells to IC50 for chloroquine-resistant Plasmodium falciparum W2 infected in african green monkey (Cercopithecus aethiops) Vero cells; assay type: cell-based; settings: read-out: TI
[18] = system: Plasmodium berghei; test: Antimalarial activity against Plasmodium berghei NK65 infected in Swiss Webster mice (Mus musculus) assessed as inhibition of parasitaemia at 30 mg/kg, perorally daily for 3 consecutive days administered 2 hrs after infection measured on day 28 post infection; assay type: functional; settings: route oral
Method in brief: (§1)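 Male Swiss Webster mice, 18–20 g, inoculated intraperitoneally with 2 × 10⁷ P. berghei NK-65 parasitized red blood cells taken from a donor mouse. Groups of 5 mice were dosed orally about 2 h post-infection, once daily on […], at 3.3, 10 or 30 mg/kg. Controls were vehicle and chloroquine 10 mg/kg. Mice were observed after each dose for toxicity signs. Parasitemia was read on Giemsa-stained tail-blood smears, with suppression on days 5 and 7 and cure defined as no parasitemia to day 28.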

[19] = system: Mus musculus; test: Toxicity in Swiss Webster mice (Mus musculus) infected with Plasmodium berghei NK65 at 30 mg/kg, perorally QD for 3 consecutive days administered 2 hrs after infection; assay type: organism-based; parameters: dose 30 mg/kg, route oral; settings: in vivo, po; method in brief: as §1
[20] = Candida albicans, read-out: IC50
[21] = Cryptococcus neoformans, read-out: IC50

Row | SMILES | IC50 [3, 21] [nM] | MIC [4] | IC50 [7] [nM] | IC50 [8] [nM] | Activity [9] | IC50 [1] | IC50 [10] [nM] | MIC [11] [µM] | IC50 [5] | Activity [12] | Activity [13] | MIC [14] | MIC [15] | further results
1 | C[C@@H]1[C@H](O)[C@@H](C)/C=C/C=C/C=C/C=C/C=C/C=C/C=C/[C@H](O[C@@H]2O[C@H](C)[C@@H](O)[C@H](N)[C@@H]2O)C[C@@H]2O[C@](O)(C[C@@H](O)C[C@@H](O)[C@H](O)CC[C@@H](O)C[C@@H](O)CC(=O)O[C@H]1C)C[C@H](O)[C@H]2C(=O)O [AMPHOTERICIN B] | 920 | 2.71 µM (≈ 2.5 µg/mL) | – | – | – | – | – | – | – | – | – | – | – | IC50 [1, 20]: 487 nM; MIC [2]: 1.35 µM (≈ 1.25 µg/mL); IC50 ([5]; Aspergillus fumigatus, read-out: IC50): 1620 nM; MIC [6]: 2.7 µM (≈ 2.5 µg/mL)
2 | CC(C)(C)CC(=O)Nc1ccc2[nH]c3c(C4=C[C@@]5(O)CC/C=C\CCCCN6CC[C@@H]4[C@]4(C[C@@H]7/C=C\CCCCN7[C@H]45)C6)nccc3c2c1 | – | inactive | 211 | 302 | Non-toxic | Not Active | 1360 | 1.89 (≈ 1.25 µg/mL) | Not Active | inactive | inactive | inactive | inactive | IC50 [3]: Not Active
3 | O[C@]12C=C(c3nccc4c3[nH]c3ccccc34)[C@@H]3CCN(CCCC/C=C\CC1)C[C@@]31C[C@@H]3/C=C\CCCCN3[C@H]12 [MANZAMINE A] | 1850 | – | 8 | 11 | – | – | – | – | – | – | – | inactive | – | selectivity ratio [16]: 44; selectivity ratio [17]: 25; IC50 [1, 20]: 3660 nM
4 | CCCCCC(=O)Nc1cccc2c1[nH]c1c(C3=C[C@@]4(O)CC/C=C\CCCCN5CC[C@@H]3[C@]3(C[C@@H]6/C=C\CCCCN6[C@H]34)C5)nccc12 [8-N-HEXAMIDOMANZAMINE A] | 3780 | inactive | 32 | 65 | Non-toxic | Not Active | 30 | 0.468 (≈ 0.31 µg/mL) | Not Active | inactive | inactive | inactive | inactive | inhibition in vivo at 30 mg/kg [18]: 62%; Activity [19]: Non-toxic
5 | O=C(Nc1cccc2c1[nH]c1c(C3=C[C@@]4(O)CC/C=C\CCCCN5CC[C@@H]3[C@]3(C[C@@H]6/C=C\CCCCN6[C@H]34)C5)nccc12)C1CCCCC1 [8-CYCLOHEXAMIDOMANZAMINE A] | – | inactive | 950 | 995 | Non-toxic | Not Active | 11100 | 14.8 (≈ 10 µg/mL) | Not Active | inactive | inactive | inactive | inactive | IC50 [3]: Not Active
6 | O=C(Nc1ccc2[nH]c3c(C4=C[C@@]5(O)CC/C=C\CCCCN6CC[C@@H]4[C@]4(C[C@@H]7/C=C\CCCCN7[C@H]45)C6)nccc3c2c1)C1CCCCC1 [6-CYCLOHEXAMIDOMANZAMINE A] | 22300 | inactive | 34 | 53 | Non-toxic | Not Active | 1260 | 1.86 (≈ 1.25 µg/mL) | Not Active | inactive | inactive | inactive | inactive | inhibition in vivo at 30 mg/kg [18]: 24%; Activity [19]: Non-toxic
7 | CCCC(=O)Nc1cccc2c1[nH]c1c(C3=C[C@@]4(O)CC/C=C\CCCCN5CC[C@@H]3[C@]3(C[C@@H]6/C=C\CCCCN6[C@H]34)C5)nccc12 [8-N-BUTAMIDOMANZAMINE A] | 23700 | inactive | 35 | 121 | Non-toxic | Not Active | 868 | 1.97 (≈ 1.25 µg/mL) | Not Active | inactive | inactive | inactive | inactive | –
